What is called inhibition in vivo is the drop in the measured response relative to a control, in per cent.

Holding throughout (assay type): functional
Test [1] has as its system Rattus norvegicus. Kind of test: (§1) Tested for average turns of rat / 1st 15 min at intraperitoneal dosage of 0.1 mg/kg. In a few lines:
(§2)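 Rats with unilateral 6-hydroxydopamine nigrostriatal lesions dosed i.p.; contralateral rotation scored as % of rats turning and average turns during first 15 min after turning began; 6-10 rats per group. Method of Ungerstedt and Arbuthnot.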

Test [2] has as its system Rattus norvegicus. Kind of test: (§3) Percentage of lesioned rats exhibiting contralateral turning after intraperitoneal dosage of 0.1 mg/kg. In a few lines: as §2
Test [3] relates to Rattus norvegicus. Kind of test: Percentage of lesioned rats exhibiting contralateral turning after intraperitoneal dosage of 1.0 mg/kg. The procedure, abridged:
as §2

For test [4], the system named is Rattus norvegicus. The test is described as follows: Average turns of rat / 1st 15 min at intraperitoneal dosage of 1.0 mg/kg.
For test [5], the species on record is Rattus norvegicus. Kind of test: animal or person. The following applies: ip, route intraperitoneal.
Test [6] relates to Rattus norvegicus. The test is described as follows: (§4) Dopaminergic activity causing prolactin inhibition in reserpinized rat after i.p. administration at dosage of 5.0 mg/kg. The following applies: ip, route intraperitoneal.
Test [7] deals with Rattus norvegicus. The test is described as follows: Control Serum prolactin level in reserpinized rat after i.p. administration at dosage of 0.05 mg/kg. Particulars: route intraperitoneal.
Test [8] has as its system Rattus norvegicus. Kind of test: (§5) Tested for lowering of serum prolactin level in reserpinized rat after i.p. administration at dosage of 0.05 mg/kg. The following applies: route intraperitoneal.
Test [9] concerns Rattus norvegicus. The test is described as follows: Percentage of lesioned rats exhibiting contralateral turning after ip dosage of 1.0 mg/kg. Particulars: route intraperitoneal. The procedure, abridged: (§6)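 Rats with unilateral 6-hydroxydopamine nigrostriatal lesions dosed intraperitoneally; contralateral rotation scored as percentage of rats turning and average turns counted over first 15 min after turning began; 6-10 rats per group.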

In test [10] the test system is Rattus norvegicus. The description is as §3. The procedure, abridged: as §6
The source holds these as a separate data set.

Test [11] relates to Rattus norvegicus. Described as §5. The following applies: route intraperitoneal. In a few lines: (§7)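 Serum prolactin measured in reserpinized male rats given drug intraperitoneally; control group serum level alongside treated level; percent inhibition derived from control versus treated means; mean ± standard error for 10 rats per group; significance level (p) reported versus control.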
This is another data set of the same source.

Test [12] relates to Rattus norvegicus. The test is described as follows: Percentage of lesioned rats exhibiting contralateral turning after intraperitoneal dosage of 0.05 mg/kg. In a few lines: as §6
Test [13] relates to Rattus norvegicus. Described as §1. The procedure, abridged: as §6
The source holds these as a separate data set.

The test system of test [14] is Rattus norvegicus. The test is described as follows: Dopaminergic activity causing prolactin inhibition in reserpinized rat after i.p. administration at dosage of 0.005 mg/kg. Particulars: ip, route intraperitoneal. The procedure, abridged:
as §7

Test [15] has as its system Rattus norvegicus. The test is described as follows: Tested for average turns of rat / 1st 15 min at intraperitoneal dosage of 0.05 mg/kg. In a few lines: as §6
In test [16] the test system is Rattus norvegicus. The test is described as follows: Tested for lowering of serum prolactin level in reserpinized rat after i.p. administration at dosage of 0.005 mg/kg. The following applies: route intraperitoneal. The procedure, abridged: as §7
Test [17] concerns Rattus norvegicus. Kind of test: Control Serum prolactin level in reserpinized rat after i.p. administration at dosage of 0.005 mg/kg. Particulars: route intraperitoneal. The procedure, abridged: as §7
Test [18] concerns Rattus norvegicus. The test is described as follows: Control Serum prolactin level in reserpinized rat after i.p. administration at dosage of 5 mg/kg. Particulars: route intraperitoneal. The procedure, abridged:
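Reserpinized male rats, intraperitoneal dosing; serum prolactin of vehicle control group reported in ng/mL as mean ± standard error, 10 rats per group, for comparison with treated group.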

In test [19] the test system is Rattus norvegicus. The test is described as §4. The following applies: ip, route intraperitoneal. The procedure, abridged:
as §7
The source holds these as a separate data set.

Test [20] concerns Rattus norvegicus. Kind of test: Percentage of lesioned rats exhibiting contralateral turning after ip dosage of 0.02 mg/kg. Particulars: route intraperitoneal. The procedure, abridged:
as §6

Test [21] relates to Rattus norvegicus. Kind of test: tested for average turns of rat / 1st 15 min at intraperitoneal dosage of 0.1 mg/kg. The procedure, abridged: as §6
The subject of test [22] is Rattus norvegicus. Kind of test: Percentage of lesioned rats exhibiting contralateral turning after ip dosage of 0.05 mg/kg. Particulars: route intraperitoneal. The procedure, abridged:
as §6

Test [23] concerns Rattus norvegicus. Kind of test: Control Serum prolactin level in reserpinized rat after i.p. administration at dosage of 0.0005 mg/kg. Particulars: route intraperitoneal. The procedure, abridged:
as §7

Test [24] has as its system Rattus norvegicus. Kind of test: Tested for lowering of serum prolactin level in reserpinized rat after i.p. administration at dosage of 0.0005 mg/kg. The following applies: route intraperitoneal. In a few lines:
as §7

The test system of test [25] is Rattus norvegicus. The test is described as follows: Percentage of lesioned rats exhibiting contralateral turning after ip dosage of 0.1 mg/kg. The following applies: route intraperitoneal. The procedure, abridged: as §6
The subject of test [26] is Rattus norvegicus. The test is described as follows: Dopaminergic activity causing prolactin inhibition in reserpinized rat after i.p. administration at dosage of 0.0005 mg/kg. The following applies: ip, route intraperitoneal. The procedure, abridged:
as §7

Test [27] relates to Rattus norvegicus. Kind of test: Tested for average turns of rat / 1st 15 min at intraperitoneal dosage of 0.02 mg/kg. The procedure, abridged:
as §6

Test [28] has as its system Rattus norvegicus. Kind of test: Dopaminergic activity causing prolactin inhibition in reserpinized rat after i.p. administration at dosage of 0.05 mg/kg. Particulars: ip, route intraperitoneal. In a few lines: as §7
The subject of test [29] is Rattus norvegicus. Kind of test: Dopaminergic activity causing prolactin inhibition in reserpinized rat after i.p. administration at dosage of 0.5 mg/kg. Particulars: ip, route intraperitoneal.
In test [30] the test system is Rattus norvegicus. Kind of test: Tested for average turns of rat / 1st 15 min at intraperitoneal dosage of 1.0 mg/kg. In a few lines: as §6

`CCCN(CCC)C1CCc2c[nH]nc2C1` (stereo unspecified): the Average turns in [1] is given as 0; in [4], 114. For the same molecule, the Exhibiting turning in test [2] turned out to be 0%; in [3], 100%. Also, the inhibition in vivo at 0.05 mg/kg in [5] was found to be 31%.

`CCN(CC)C1CCc2c[nH]cc2C1.O=C(O)/C=C\C(=O)O` (stereo unspecified) came in with an inhibition in vivo at 5 mg/kg in [6] of 23%. The molecule also yielded an Exhibiting turning in test [3] of 0%. Also, in test [4], the Average turns worked out at 0.

Turning to `CN(C)C1CCc2n[nH]cc2C1.Cl.Cl` (stereo unspecified), the Inhibition in [7] worked out at 59.8 ng/mL; in test [8] it was 41 ng/mL. The inhibition in vivo at 5 mg/kg in [6] was determined as 69%. The Exhibiting turning in [3] is 0%. In test [4], this molecule had an Average turns of 0. The molecule also had an inhibition in vivo at 0.05 mg/kg in test [5] of 32%.

In [6], `Cl.Cl.c1[nH]nc2c1CC1NCCC[C@@H]1C2` (stereo partly specified) yielded an inhibition in vivo at 5 mg/kg of 20%. The molecule further showed an Exhibiting turning in test [9] of 0%. Further, the Average turns in test [4] is recorded as 0.

On to `CCCN1CCC[C@@H]2Cc3c[nH]cc3CC21.O=C(O)/C=C\C(=O)O` (stereo partly specified), for which the figures for the Exhibiting turning in test [10], in test [12] and in [3] were 50%, 33% and 100%, respectively. In test [11], the Treatment is 31.6 ng/mL. Besides, the Inhibition in [7] was found to be 49.5 ng/mL; in [16], 37.6 ng/mL; in test [17], 49.5 ng/mL. In addition, the inhibition in vivo at 5 mg/kg in [6] was 95%. The figures for the Average turns in test [13], in [4] and in test [15] were 64, 169 and 49, respectively. In test [14], the inhibition in vivo at 0.005 mg/kg worked out at 24%. In [5], this molecule gave an inhibition in vivo at 0.05 mg/kg of 36%.

In turn, `O=C(O)/C=C\C(=O)O.c1[nH]cc2c1CC1NCCC[C@@H]1C2` (stereo partly specified) had an Inhibition in test [18] of 43.4 ng/mL. In test [9], this molecule returned an Exhibiting turning of 0%. In addition, the Average turns in test [4] is on record as 0. This molecule yielded an inhibition in vivo at 5 mg/kg in [19] of 26%.

For `CCCN1CC(CSC)C[C@@H]2c3cccc4[nH]cc(c34)CC21.COS(=O)(=O)O` (stereo partly specified), the Exhibiting turning in test [20] is recorded as 0%; in test [22], 100%; in [25], 83%; in test [9], 100%. Also, the Average turns in test [21] is recorded as 81; in test [27], 0; in test [4], 93; in test [15], 60. For the same molecule, the Inhibition in [23] worked out at 37.7 ng/mL; in test [24], 15.5 ng/mL; in test [16], 3.5 ng/mL; in test [17], 37.7 ng/mL. In test [26], at 0.0005 mg/kg the inhibition in vivo was 59%. At 0.005 mg/kg the inhibition in vivo in test [14] was 91%. Testing at 0.05 mg/kg in [5] gave an inhibition in vivo of 95%.

For `C=CCN1CCC[C@@H]2Cc3n[nH]cc3CC21.Cl.Cl` (stereo partly specified), the inhibition in vivo at 0.05 mg/kg in [28] was 31%. The results for the Exhibiting turning in test [25] and in [9] were 0% and 100%, respectively. In addition, the Average turns in test [13] is on record as 0; in test [4], 165.

`CCCN1CCC[C@@H]2Cc3n[nH]cc3CC21.Cl.Cl` (stereo partly specified): the Exhibiting turning in [22] came to 67%; in test [25] it was 75%; in test [9] it was 100%. Also, the inhibition in vivo at 0.5 mg/kg in [29] came to 76%. The same molecule had an inhibition in vivo at 5 mg/kg in test [6] of 91%. The Average turns in test [13] was 67; in [4], 85; in [15], 6. In test [5], this molecule gave an inhibition in vivo at 0.05 mg/kg of 61%.

Regarding `CN(C)C1Cc2cccc3[nH]cc(c23)C1.O=C(O)C(=O)O` (stereo unspecified), the Exhibiting turning in test [10] came to 0%; in [3], 75%. Moreover, the figures for the Inhibition in [7] and in test [8] were 36.4 ng/mL and 19.9 ng/mL, respectively. The Average turns is 69 in test [30] and 0 in test [13]. In test [6], 5 mg/kg produced 91% inhibition in vivo. The molecule further gave an inhibition in vivo at 0.05 mg/kg in test [5] of 45%.
